Assay results taken from the M2OR odorant receptor database.
Changes are numbered by the printed parent chain.

Each molecule was assayed against T1, OR1S2 (Homo sapiens) (UniProt Q8NGQ3). Conditions: stereoisomer not certain.
T1 sequence (whole entry): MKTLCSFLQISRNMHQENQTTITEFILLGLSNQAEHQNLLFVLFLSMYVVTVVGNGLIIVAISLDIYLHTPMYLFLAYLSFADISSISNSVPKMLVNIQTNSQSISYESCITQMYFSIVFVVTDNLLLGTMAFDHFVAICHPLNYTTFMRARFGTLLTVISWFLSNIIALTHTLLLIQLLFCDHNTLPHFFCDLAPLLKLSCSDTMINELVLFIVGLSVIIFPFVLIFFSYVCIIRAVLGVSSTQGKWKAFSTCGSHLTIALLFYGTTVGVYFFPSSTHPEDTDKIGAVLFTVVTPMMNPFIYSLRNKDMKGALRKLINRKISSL
Procedure, shortened: (§1)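 Values were gathered from published papers (main text and supplementary material), with extra details requested from the original authors when needed, and checked for typos and inconsistencies. Each receptor–molecule pair is called responsive (active) if the original authors judged the measured signal statistically different from baseline, and non-responsive (inactive) otherwise. Assay methods varied by source, often transient mammalian cell-line luciferase assays. Recorded details include cell line, G-protein, co-transfected protein and tags.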

Odorant receptor agonist call, inactive:
CCCC(S)CCOC(C)=O (stereo unspecified)
CCCCCC(=O)C(C)C(C)=O (stereo unspecified)
CCCCCC(S)C(C)CO (stereo unspecified)
CC(CO)CS (stereo unspecified)
CCC(S)C(C)CO (stereo unspecified)
CC1=C(O)C(=O)OC1C (stereo unspecified)
CCC1OC(=O)C(O)=C1C (stereo unspecified)
Cc1cnc(C)c(C)n1
CCC1OC(C)=C(O)C1=O (stereo unspecified)
CC1CCCCCCCCCCCCC(=O)C1 (stereo unspecified)
CC1=NC(C)C(C)S1 (stereo unspecified)
CC(=O)c1c(C)c([N+](=O)[O-])c(C(C)(C)C)c([N+](=O)[O-])c1C
CCCCC(S)C(C)CO (stereo unspecified)
CC1=C(O)C(=O)C(C)O1 (stereo unspecified)

The molecules below were run on T2, OR1S2 E17G. Conditions: stereoisomer not certain.
T2 sequence (whole entry): T1 sequence (whole entry) with E17G
Procedure, shortened: as §1

Odorant receptor agonist call, inactive:
CCCC(S)CCOC(C)=O (stereo unspecified)
CC1=C(O)C(=O)OC1C (stereo unspecified)
CCC1OC(=O)C(O)=C1C (stereo unspecified)
Cc1cnc(C)c(C)n1
CCC1OC(C)=C(O)C1=O (stereo unspecified)
CC1=NC(C)C(C)S1 (stereo unspecified)
CC1=C(O)C(=O)C(C)O1 (stereo unspecified)

The molecules below were run on T3, OR1S2 V225T G240R. Conditions: stereoisomer not certain.
T3 sequence (whole entry): T1 sequence (whole entry) with V225T, G240R
Procedure, shortened: as §1

Odorant receptor agonist call, inactive:
CCCC(S)CCOC(C)=O (stereo unspecified)
CC1=C(O)C(=O)OC1C (stereo unspecified)
CCC1OC(=O)C(O)=C1C (stereo unspecified)
Cc1cnc(C)c(C)n1
CCC1OC(C)=C(O)C1=O (stereo unspecified)
CC1=NC(C)C(C)S1 (stereo unspecified)
CC1=C(O)C(=O)C(C)O1 (stereo unspecified)

What follows are molecules tested against T4, OR2A1 (Homo sapiens) (UniProt Q8NGT9). Conditions: stereoisomer not certain.
T4 sequence (whole entry): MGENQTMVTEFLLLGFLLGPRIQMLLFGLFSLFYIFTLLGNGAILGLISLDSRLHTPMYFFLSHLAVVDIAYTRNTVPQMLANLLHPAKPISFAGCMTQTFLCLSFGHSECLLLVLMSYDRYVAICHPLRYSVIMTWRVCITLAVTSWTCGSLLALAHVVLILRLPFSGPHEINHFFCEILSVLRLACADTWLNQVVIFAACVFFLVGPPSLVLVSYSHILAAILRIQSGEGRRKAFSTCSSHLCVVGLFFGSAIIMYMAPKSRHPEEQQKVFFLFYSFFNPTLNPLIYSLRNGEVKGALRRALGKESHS
Procedure, shortened: as §1

Odorant receptor agonist call, inactive:
CCC(=O)O
CCCC(S)CCOC(C)=O (stereo unspecified)
CCCCCC(=O)C(C)C(C)=O (stereo unspecified)
CCCCCC(S)C(C)CO (stereo unspecified)
CCCCCCCCCCCCCCCCCC(=O)OC
CC(CO)CS (stereo unspecified)
CCC(S)C(C)CO (stereo unspecified)
CCCCCCCCCCCC(=O)OC
CCCCCCC(=O)[O-].[H+]
CC1=C(O)C(=O)OC1C (stereo unspecified)
CC(O)C(=O)[O-].[H+] (stereo unspecified)
CCC1OC(=O)C(O)=C1C (stereo unspecified)
Cc1cnc(C)c(C)n1
CCCCOCC(C)O (stereo unspecified)
CCCCCCCC(=O)OCC
CCC1OC(C)=C(O)C1=O (stereo unspecified)
CC1CCCCCCCCCCCCC(=O)C1 (stereo unspecified)
CCCCCCCCCCCC(=O)OCC
CCCCCCCC(=O)[O-].[H+]
CC1=NC(C)C(C)S1 (stereo unspecified)
CC(=O)c1c(C)c([N+](=O)[O-])c(C(C)(C)C)c([N+](=O)[O-])c1C
CCCCC(S)C(C)CO (stereo unspecified)
CC(C)=CCCC(C)=CCO
CCCCCCCCCCCC(=O)O
CCCCCCCCCCCCCCCCCC(=O)[O-].[H+]
CC1=C(O)C(=O)C(C)O1 (stereo unspecified)

Each molecule was assayed on T5, OR2A1 S168C. Conditions: stereoisomer not certain.
T5 sequence (whole entry): T4 sequence (whole entry) with S168C
Procedure, shortened: as §1

Odorant receptor agonist call, inactive:
CCCC(S)CCOC(C)=O (stereo unspecified)
CC1=C(O)C(=O)OC1C (stereo unspecified)
CCC1OC(=O)C(O)=C1C (stereo unspecified)
Cc1cnc(C)c(C)n1
CCC1OC(C)=C(O)C1=O (stereo unspecified)
CC1=NC(C)C(C)S1 (stereo unspecified)
CC1=C(O)C(=O)C(C)O1 (stereo unspecified)
